Values joined by “and” are separate entries in the source; they are usually repeats but may differ in a detail not shown here. Equal values may be shown once.
How the values were obtained:
[1] = Antiplatelet activity against pig platelet assessed as inhibition of ADP-induced platelet aggregation by spectrophotometry; type: functional, cell-based; details: Sus scrofa
Method in brief: (§1)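 Pig blood (six pigs) spun 1000 rpm 10 min for PRP, then 1500 rpm 10 min for PPP; PRP adjusted to 2×10^8 platelets/mL with autologous PPP. Compound (final 100 µM to 1 nM, diluted in NS from DMSO/NS stock) or NS added, then inducer at final PAF 0.1 µM, ADP 10 µM, AA 350 µM or thrombin 0.1 U/mL.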

[2] = Antiplatelet activity against pig platelet assessed as inhibition of arachidonic acid-induced platelet aggregation by spectrophotometry; type: functional, cell-based; details: Sus scrofa; method in brief: as §1
[3] = Antiplatelet activity against pig platelet assessed as inhibition of PAF-induced platelet aggregation by spectrophotometry; type: functional, cell-based; details: Sus scrofa; method in brief: as §1
[4] = Antiplatelet activity against pig platelet assessed as inhibition of thrombin-induced platelet aggregation by spectrophotometry; type: functional, cell-based; details: Sus scrofa; method in brief: as §1
[5] = Antiplatelet activity against pig platelet assessed as inhibition of ADP-induced platelet aggregation at 10 uM by spectrophotometry; type: functional; details: Sus scrofa; method in brief: as §1
[6] = Antiplatelet activity against pig platelet assessed as inhibition of arachidonic acid-induced platelet aggregation at 10 uM by spectrophotometry; type: functional; details: Sus scrofa; method in brief: as §1
[7] = Antiplatelet activity against pig platelet assessed as inhibition of PAF-induced platelet aggregation at 10 uM by spectrophotometry; type: functional; details: Sus scrofa; method in brief: as §1
[8] = Antiplatelet activity against pig platelet assessed as inhibition of thrombin-induced platelet aggregation at 10 uM by spectrophotometry; type: functional; details: Sus scrofa; method in brief: as §1
[9] = system: Rattus norvegicus; experiment: Antithrombotic activity in Wistar rat assessed as thrombus weight at 15 umol/kg, iv (reference value: 24.09 +/- 2.33 mg); type: functional
[10] = system: Rattus norvegicus; experiment: Antithrombotic activity in Wistar rat assessed as thrombus weight at 15 umol/kg, iv (reference value: 25.99 +/- 2.41 mg); type: functional
[11] = system: Rattus norvegicus; experiment: Antithrombotic activity in Wistar rat assessed as thrombus weight at 10 nmol/kg, iv (reference value: 24.09 +/- 2.33 mg); type: functional
[12] = system: Rattus norvegicus; experiment: Antithrombotic activity in Wistar rat assessed as thrombus weight at 100 nmol/kg, iv (reference value: 22.09 +/- 3.33 mg); type: functional
[13] = system: Rattus norvegicus; experiment: Antithrombotic activity in Wistar rat assessed as thrombus weight at 1 nmol/kg, iv (reference value: 22.09 +/- 3.33 mg); type: functional
[14] = system: Rattus norvegicus; experiment: Antithrombotic activity in iv dosed Wistar rat assessed as decrease in thrombus weight; type: functional, organism-based
[15] = system: Aorta; experiment: Inhibition of noradrenaline-induced contraction in Wistar rat thoracic aortic ring assessed as vasorelaxant activity at 300 uM treated after noradrenaline challenge; type: functional; set-up: scale not given: the % may be the effect or the level left
Method in brief: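 Male Wistar rats, 250–300 g, were decapitated and aortic strips were mounted in 37 °C Krebs solution (pH 7.4) gassed with 95% O2/5% CO2, connected to a tension transducer. Strips were contracted with 59 µM noradrenaline, washed, stabilised 30 min, then re-contracted with 59 µM noradrenaline. At peak contraction, compound in ethanol or ethanol alone was added and relaxation was recorded.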

[16] = system: Rattus norvegicus; experiment: Antithrombotic activity in Wistar rat assessed as thrombus weight at 167 umol/kg, iv (reference value: 24.09 +/- 2.33 mg); type: functional
[17] = system: Rattus norvegicus; experiment: Antithrombotic activity in Wistar rat assessed as thrombus weight at 167 umol/kg, iv (reference value: 25.99 +/- 2.41 mg); type: functional
[18] = system: Rattus norvegicus; experiment: Antithrombotic activity in Wistar rat assessed as thrombus weight at 15 umol/kg, iv (reference value: 28.54 +/- 2.62 mg); type: functional
[19] = system: Rattus norvegicus; experiment: Antithrombotic activity in Wistar rat assessed as thrombus weight at 167 umol/kg, iv (reference value: 28.54 +/- 2.62 mg); type: functional

Row | IC50 [1] [nM] | IC50 [2] [nM] | IC50 [3] [nM] | IC50 [4] [nM] | SMILES | Activity [11] | Activity [15] [%] | also measured
1 | 542 | 481 | 944 | 980 | O=C(O)[C@@H]1Cc2ccccc2CN1 | – | – | inhibition at 10 µM [5]: 10.7%; inhibition at 10 µM [6]: 10.4%; inhibition at 10 µM [7]: 13.5%; inhibition at 10 µM [8]: 14.5%; Activity [9]: 22.01 mg; Activity [10]: 22.22 mg
2 | 171 | 287 | 515 | 599 | CC(C)C[C@@H](C(=O)O)N1C(=O)[C@@H]2Cc3ccccc3CN2C1(C)C | 12.99 mg and 13.79 mg | 30.14 | Activity [12]: 10.02 mg; Activity [13]: 20.67 mg; inhibition [14]: Dose-dependent effect
3 | – | – | – | – | CC(=O)Oc1ccccc1C(=O)O [ASPIRIN] | – | – | Activity [16]: 13.22 mg; Activity [17]: 15.01 mg; Activity [18]: 27.6 mg; Activity [19]: 13.22 mg
4 | 163 | 277 | 496 | 578 | CC1(C)N2Cc3ccccc3C[C@H]2C(=O)N1[C@@H](Cc1ccccc1)C(=O)O | 13.27 mg | 26.61 | –
5 | 264 | 408 | 499 | 852 | CSCC[C@@H](C(=O)O)N1C(=O)[C@@H]2Cc3ccccc3CN2C1(C)C | 19.56 mg | 5.58 | –
6 | 273 | 420 | 752 | 875 | CC1(C)N2Cc3ccccc3C[C@H]2C(=O)N1[C@@H](Cc1ccc(O)cc1)C(=O)O | 20.1 mg | 1.59 | –
7 | 159 | 271 | 486 | 567 | CC1(C)N2Cc3ccccc3C[C@H]2C(=O)N1[C@@H](CCCNC(=N)N)C(=O)O | 13.01 mg | 32.58 | –
8 | 182 | 302 | 541 | 629 | CC1(C)N2Cc3ccccc3C[C@H]2C(=O)N1[C@@H](CCC(N)=O)C(=O)O | 14.39 mg | 12.24 | –
9 | 175 | 292 | 525 | 610 | CC(C)[C@@H](C(=O)O)N1C(=O)[C@@H]2Cc3ccccc3CN2C1(C)C | 14.01 mg | 16 | –
10 | 294 | 447 | 801 | 932 | CC1(C)N2Cc3ccccc3C[C@H]2C(=O)N1[C@@H](CC(=O)O)C(=O)O | 21.41 mg | 2.89 | –
11 | 191 | 313 | 561 | 652 | CC1(C)N2Cc3ccccc3C[C@H]2C(=O)N1[C@@H](CCCCN)C(=O)O | 14.98 mg | 12.01 | –

From ChEMBL document CHEMBL1641479, “2-Substituted (S)-2-(3,3-dimethyl-1-oxo-10,10a-dihydroimidazo[1,5-b]isoquinolin-2(1H,3H,5H)-yl)acetic acids: Conformational prediction, synthesis, anti-thrombotic and vasodilative evaluation” (Bioorg Med Chem, 2011)
